Experimental data from paper PMC9111184 (Current Research in Pharmacology and Drug Discovery, 2022).

Legend:
Caco-2 cells = experiment: FTIR analysis of treated cells; type: cell-based, Human; details: phenolic compounds 1 mM, 24 h
Method in brief: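 Cell suspension at ~1.2 × 10^6 cells/mL was seeded onto CaF2 windows and left overnight. Cells were then exposed 24 h to phenolic test compounds at 1 mM or another test compound at 100 μM; untreated cells served as control. FTIR spectra covered 900–3000 cm−1 at 4 cm−1 resolution, averaging 128 scans, and were normalized to Amide II. Spectra were Savitsky-Golay smoothed (eight points) and second-derivative processed; 4 replicates.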

Permeability = type: in vitro ADME; details: human, Caco-2
Method in brief: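 Monolayers were Caco-2 grown 16 days on 0.4 μm-pore transwell inserts after seeding at 2–4 x 10^4 cells/cm2, with TEER above 250 Ω/cm2 checked before and after. Test compound in DMEM containing 5 mM cholesterol went apically and DMEM basolaterally for 24 h, 37 °C, 5% CO2. Both compartments were quantified by RP-HPLC-DAD. Papp = (dQ/dt)/(A × C0), using basolateral appearance rate, membrane area and initial concentration.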

Caco-2 cell monolayers = type: cell-based, Human; details: relative to cholesterol alone, 24 h
Method in brief: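 Caco-2 seeded at 2–4 x 10^4 cells/cm2 on transwell inserts (0.4 μm pore) and grown 16 days into monolayers. TEER was read before and after; monolayers above […] were accepted. Test compound was added apically in DMEM together with 5 mM cholesterol, with plain DMEM basolateral. After 24 h at 37 °C, 5% CO2, both sides were sampled for RP-HPLC-DAD. Cholesterol permeation % = amount transported/initial apical amount.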

[1] = MTT cytotoxicity on Caco-2 cell line; type: cell-based; details: human, Caco-2 cells
Method in brief: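 MTT viability test: 2 × 10^4 cells per well, pre-incubated 48 h at 37 °C, 5% CO2. Test compound in FBS-free DMEM was added at 0.025–1 mg/mL (phenolic acids) or 0.1–1 mM (other compound) for 24 h, then MTT reagent. Absorbance was read at 595 nm minus 630 nm, and viability expressed as % of untreated control; eight replicates per concentration.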

Papp at 24 h (Permeability)	SMILES	Change of bands at 965, 1081 and 1240 cm−1 (DNA bands) relative to control (Caco-2 cells; Ezetimibe 100 μM)	Change of random coil structures at 1650 cm−1 vs untreated cells (Caco-2 cells; Ezetimibe 100 μM)	Change of β-sheets band area at ∼1637 and 1683 cm−1 vs untreated cells (Caco-2 cells; Ezetimibe 100 μM)	Decrease in cholesterol permeability (Caco-2 cell monolayers)	Change of band at 1081 cm−1 relative to control (Caco-2 cells)	IC50 at 24 h [1]
1.68 ×10⁻⁶ cm/s	O=C(/C=C/c1ccc(O)c(O)c1)O[C@H](Cc1ccc(O)c(O)c1)C(=O)O [RA, rosmarinic acid]	decrease	increase	increase	85.65%		
1.38 ×10⁻⁶ cm/s	O=C(/C=C/c1ccc(O)c(O)c1)O[C@@H]1C[C@](O)(C(=O)O)C[C@@H](O)[C@H]1O [ChA, chlorogenic acid]	decrease			80.29%	increase	
2.94 ×10⁻⁶ cm/s	O=C1[C@H](CC[C@H](O)c2ccc(F)cc2)[C@@H](c2ccc(O)cc2)N1c1ccc(F)cc1 [EZ, ezetimibe, reference compound]				96.60%		228 µM
	O=C(O)/C=C/c1cccc(O)c1 [m-CA, m-coumaric acid]	decrease		didn't show any changes	77.70%		
